# Reference: ChEMBL document CHEMBL5303300, “EUbOPEN Chemogenomics Library - Multiplex” (2023)
# Several values for one entry are separate records, joined by “and”; a condition that tells them apart may be missing. Identical values can stand only once.
# Test system: U2OS
# Test: Multiplex assay against U2OS
# Format: toxicity, cell-based
# Details: human, number of replicates 2
# Outline: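 Tubulin, mitochondrial-mass and membrane-permeability phenotypes are per cents of healthy-nucleus cells. Cells were gated by CellPathfinder machine learning into Hoechst high-intensity objects or normal cells, normal cells into healthy, pyknosed or fragmented nuclei, and pyknosed cells into mitotic or apoptotic. Before that, live cells stained at seeding with Hoechst33342, BioTracker Green Microtubule Cytoskeleton Dye, MitoTracker Red and Annexin V Alexa Fluor 680 were imaged on a CQ1 microscope at 37°C and 5% CO2 after compound addition.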
# [1] = 12 h, 1 µM, compound concentration 1 uM
# [2] = 12 h, 10 µM, compound concentration 10 uM
# [3] = 24 h, 1 µM, compound concentration 1 uM
# [4] = 24 h, 10 µM, compound concentration 10 uM
# [5] = 48 h, 1 µM, compound concentration 1 uM
# [6] = 48 h, 10 µM, compound concentration 10 uM
smiles,measurement,setting,value
CN[C@@H]1CC[C@@H](c2ccc(Cl)c(Cl)c2)c2ccccc21.Cl,Population Apoptotic (%),[1],66% and 62%
same,Population Fragmented Nuclei (%),[1],4% and 9%
same,Population Healthy Nuclei (%),[1],82% and 78%
same,Population Hoechst High Intensity Objects (%),[1],0%
same,Population Membrane Permeable-Phenotype (%),[1],4% and 9%
same,Population Mitotic Cells (%),[1],33% and 37%
same,Population Normal (%),[1],100%
same,Population Pyknosed Nuclei (%),[1],13% and 12%
same,Population Tubulin-Different-Phenotype (%),[1],52% and 43%
same,Population Apoptotic (%),[2],83% and 60%
same,Population Healthy Nuclei (%),[2],33% and 57%
same,Population Hoechst High Intensity Objects (%),[2],0%
same,Population Membrane Permeable-Phenotype (%),[2],30%
same,Population Mitochondria Different-Phenotype (%),[2],53% and 50%
same,Population Mitotic Cells (%),[2],16% and 40%
same,Population Normal (%),[2],100%
same,Population Pyknosed Nuclei (%),[2],30% and 32%
same,Population Tubulin-Different-Phenotype (%),[2],84% and 73%
same,Population Apoptotic (%),[3],60% and 71%
same,Population Fragmented Nuclei (%),[3],1% and 7%
same,Population Healthy Nuclei (%),[3],84% and 81%
same,Population Hoechst High Intensity Objects (%),[3],0%
same,Population Membrane Permeable-Phenotype (%),[3],2% and 1%
same,Population Mitochondria Different-Phenotype (%),[3],6% and 1%
same,Population Mitotic Cells (%),[3],39% and 28%
same,Population Normal (%),[3],100%
same,Population Pyknosed Nuclei (%),[3],14% and 10%
same,Population Tubulin-Different-Phenotype (%),[3],63% and 33%
same,Population Apoptotic (%),[4],90% and 75%
same,Population Hoechst High Intensity Objects (%),[4],0%
same,Population Membrane Permeable-Phenotype (%),[4],42% and 33%
same,Population Mitochondria Different-Phenotype (%),[4],100% and 63%
same,Population Mitotic Cells (%),[4],10% and 25%
same,Population Normal (%),[4],100%
same,Population Pyknosed Nuclei (%),[4],50% and 35%
same,Population Tubulin-Different-Phenotype (%),[4],100% and 75%
same,Population Apoptotic (%),[5],85% and 52%
same,Population Fragmented Nuclei (%),[5],2%
same,Population Healthy Nuclei (%),[5],85% and 76%
same,Population Hoechst High Intensity Objects (%),[5],0%
same,Population Membrane Permeable-Phenotype (%),[5],1%
same,Population Mitochondria Different-Phenotype (%),[5],3% and 1%
same,Population Normal (%),[5],99% and 100%
same,Population Pyknosed Nuclei (%),[5],11% and 20%
same,Population Tubulin-Different-Phenotype (%),[5],72% and 37%
same,Population Apoptotic (%),[6],88% and 79%
same,Population Fragmented Nuclei (%),[6],31% and 16%
same,Population Hoechst High Intensity Objects (%),[6],0%
same,Population Membrane Permeable-Phenotype (%),[6],40% and 45%
same,Population Mitochondria Different-Phenotype (%),[6],60% and 65%
same,Population Mitotic Cells (%),[6],11% and 20%
same,Population Normal (%),[6],100%
same,Population Pyknosed Nuclei (%),[6],57% and 37%
same,Population Tubulin-Different-Phenotype (%),[6],100% and 74%
COCCN1CCN(CCn2ccc(Nc3ncc4c(n3)-c3c(nn(C)c3-c3ccccc3)C[C@H]4C)n2)CC1,Population Apoptotic (%),[1],40% and 50%
same,Population Healthy Nuclei (%),[1],84% and 72%
same,Population Hoechst High Intensity Objects (%),[1],0%
same,Population Membrane Permeable-Phenotype (%),[1],1% and 5%
same,Population Mitochondria Different-Phenotype (%),[1],0%
same,Population Mitotic Cells (%),[1],59% and 50%
same,Population Normal (%),[1],100%
same,Population Pyknosed Nuclei (%),[1],11% and 7%
same,Population Tubulin-Different-Phenotype (%),[1],82% and 40%
same,Population Apoptotic (%),[2],46% and 63%
same,Population Fragmented Nuclei (%),[2],8% and 4%
same,Population Healthy Nuclei (%),[2],61% and 79%
same,Population Hoechst High Intensity Objects (%),[2],0%
same,Population Membrane Permeable-Phenotype (%),[2],6% and 7%
same,Population Mitochondria Different-Phenotype (%),[2],6% and 8%
same,Population Mitotic Cells (%),[2],53% and 36%
same,Population Normal (%),[2],100% and 99%
same,Population Pyknosed Nuclei (%),[2],30% and 16%
same,Population Tubulin-Different-Phenotype (%),[2],20% and 35%
same,Population Apoptotic (%),[3],58% and 83%
same,Population Fragmented Nuclei (%),[3],2% and 10%
same,Population Healthy Nuclei (%),[3],86% and 81%
same,Population Hoechst High Intensity Objects (%),[3],0%
same,Population Membrane Permeable-Phenotype (%),[3],0% and 7%
same,Population Mitochondria Different-Phenotype (%),[3],0% and 1%
same,Population Mitotic Cells (%),[3],41% and 16%
same,Population Normal (%),[3],100%
same,Population Pyknosed Nuclei (%),[3],11% and 8%
same,Population Tubulin-Different-Phenotype (%),[3],83% and 47%
same,Population Apoptotic (%),[4],86% and 70%
same,Population Fragmented Nuclei (%),[4],12% and 4%
same,Population Healthy Nuclei (%),[4],63% and 78%
same,Population Hoechst High Intensity Objects (%),[4],0%
same,Population Membrane Permeable-Phenotype (%),[4],5% and 4%
same,Population Mitochondria Different-Phenotype (%),[4],5% and 12%
same,Population Mitotic Cells (%),[4],13% and 29%
same,Population Normal (%),[4],100%
same,Population Pyknosed Nuclei (%),[4],23% and 16%
same,Population Tubulin-Different-Phenotype (%),[4],40% and 37%
same,Population Apoptotic (%),[5],58% and 45%
same,Population Fragmented Nuclei (%),[5],10% and 1%
same,Population Healthy Nuclei (%),[5],68% and 89%
same,Population Hoechst High Intensity Objects (%),[5],0%
same,Population Membrane Permeable-Phenotype (%),[5],9% and 1%
same,Population Mitochondria Different-Phenotype (%),[5],0%
same,Population Mitotic Cells (%),[5],41% and 54%
same,Population Normal (%),[5],100%
same,Population Pyknosed Nuclei (%),[5],21% and 8%
same,Population Tubulin-Different-Phenotype (%),[5],54% and 80%
same,Population Apoptotic (%),[6],88% and 91%
same,Population Fragmented Nuclei (%),[6],12% and 6%
same,Population Healthy Nuclei (%),[6],70% and 78%
same,Population Hoechst High Intensity Objects (%),[6],0%
same,Population Membrane Permeable-Phenotype (%),[6],10%
same,Population Mitochondria Different-Phenotype (%),[6],2% and 9%
same,Population Mitotic Cells (%),[6],11% and 8%
same,Population Normal (%),[6],100% and 99%
same,Population Pyknosed Nuclei (%),[6],16% and 14%
same,Population Tubulin-Different-Phenotype (%),[6],38% and 34%
Cc1ccc(C(=O)Nc2cc(N3CCN(C)CC3)cc(C(F)(F)F)c2)cc1-n1cc(-c2cnn(C)c2C)nn1.Cl,Population Apoptotic (%),[1],25% and 60%
same,Population Healthy Nuclei (%),[1],70% and 79%
same,Population Hoechst High Intensity Objects (%),[1],0%
same,Population Membrane Permeable-Phenotype (%),[1],12% and 17%
same,Population Mitotic Cells (%),[1],75% and 39%
same,Population Normal (%),[1],100%
same,Population Pyknosed Nuclei (%),[1],8% and 17%
same,Population Tubulin-Different-Phenotype (%),[1],69% and 29%
same,Population Apoptotic (%),[2],60% and 83%
same,Population Healthy Nuclei (%),[2],69% and 51%
same,Population Hoechst High Intensity Objects (%),[2],0%
same,Population Membrane Permeable-Phenotype (%),[2],28% and 37%
same,Population Mitochondria Different-Phenotype (%),[2],42% and 62%
same,Population Mitotic Cells (%),[2],39% and 16%
same,Population Normal (%),[2],100%
same,Population Pyknosed Nuclei (%),[2],24% and 19%
same,Population Tubulin-Different-Phenotype (%),[2],86% and 87%
same,Population Apoptotic (%),[3],31% and 70%
same,Population Healthy Nuclei (%),[3],55% and 73%
same,Population Hoechst High Intensity Objects (%),[3],0%
same,Population Membrane Permeable-Phenotype (%),[3],0% and 9%
same,Population Mitotic Cells (%),[3],68% and 29%
same,Population Normal (%),[3],100%
same,Population Pyknosed Nuclei (%),[3],27% and 24%
same,Population Tubulin-Different-Phenotype (%),[3],68% and 44%
same,Total Cell Count,[3],69 and 193
same,Population Apoptotic (%),[4],85%
same,Population Fragmented Nuclei (%),[4],28% and 10%
same,Population Healthy Nuclei (%),[4],46% and 50%
same,Population Hoechst High Intensity Objects (%),[4],3% and 0%
same,Population Membrane Permeable-Phenotype (%),[4],23% and 42%
same,Population Mitochondria Different-Phenotype (%),[4],38% and 55%
same,Population Mitotic Cells (%),[4],14%
same,Population Normal (%),[4],96% and 99%
same,Population Pyknosed Nuclei (%),[4],25% and 38%
same,Population Tubulin-Different-Phenotype (%),[4],69% and 89%
same,Population Apoptotic (%),[5],69% and 75%
same,Population Fragmented Nuclei (%),[5],9% and 3%
same,Population Healthy Nuclei (%),[5],65% and 72%
same,Population Hoechst High Intensity Objects (%),[5],0%
same,Population Membrane Permeable-Phenotype (%),[5],4% and 8%
same,Population Mitotic Cells (%),[5],30% and 24%
same,Population Normal (%),[5],100% and 99%
same,Population Pyknosed Nuclei (%),[5],24%
same,Population Tubulin-Different-Phenotype (%),[5],72% and 41%
same,Population Apoptotic (%),[6],92% and 100%
same,Population Healthy Nuclei (%),[6],21% and 26%
same,Population Hoechst High Intensity Objects (%),[6],0%
same,Population Membrane Permeable-Phenotype (%),[6],52% and 22%
same,Population Mitochondria Different-Phenotype (%),[6],63% and 55%
same,Population Mitotic Cells (%),[6],7% and 0%
same,Population Normal (%),[6],99% and 100%
same,Population Pyknosed Nuclei (%),[6],67% and 38%
same,Population Tubulin-Different-Phenotype (%),[6],86% and 66%
C[C@@H](OC[C@@]1(c2ccccc2)CC[C@]2(CCC(=O)N2)CN1)c1cc(C(F)(F)F)cc(C(F)(F)F)c1 [ROLAPITANT],Population Apoptotic (%),[1],20% and 40%
same,Population Fragmented Nuclei (%),[1],11% and 3%
same,Population Healthy Nuclei (%),[1],73% and 86%
same,Population Hoechst High Intensity Objects (%),[1],0%
same,Population Membrane Permeable-Phenotype (%),[1],4% and 1%
same,Population Mitochondria Different-Phenotype (%),[1],0%
same,Population Mitotic Cells (%),[1],80% and 59%
same,Population Normal (%),[1],100%
same,Population Pyknosed Nuclei (%),[1],14% and 9%
same,Population Tubulin-Different-Phenotype (%),[1],76% and 86%
same,Population Apoptotic (%),[2],37% and 50%
same,Population Healthy Nuclei (%),[2],85% and 71%
same,Population Hoechst High Intensity Objects (%),[2],0%
same,Population Membrane Permeable-Phenotype (%),[2],1% and 5%
same,Population Mitochondria Different-Phenotype (%),[2],0% and 5%
same,Population Mitotic Cells (%),[2],62% and 50%
same,Population Normal (%),[2],99% and 100%
same,Population Pyknosed Nuclei (%),[2],8% and 7%
same,Population Tubulin-Different-Phenotype (%),[2],87% and 30%
same,Population Apoptotic (%),[3],100% and 52%
same,Population Fragmented Nuclei (%),[3],7% and 2%
same,Population Healthy Nuclei (%),[3],90% and 87%
same,Population Hoechst High Intensity Objects (%),[3],0%
same,Population Membrane Permeable-Phenotype (%),[3],0% and 1%
same,Population Mitochondria Different-Phenotype (%),[3],0% and 1%
same,Population Normal (%),[3],100%
same,Population Pyknosed Nuclei (%),[3],2% and 9%
same,Population Tubulin-Different-Phenotype (%),[3],77% and 90%
same,Population Apoptotic (%),[4],48% and 50%
same,Population Healthy Nuclei (%),[4],89% and 77%
same,Population Hoechst High Intensity Objects (%),[4],0%
same,Population Membrane Permeable-Phenotype (%),[4],0% and 3%
same,Population Mitochondria Different-Phenotype (%),[4],0% and 3%
same,Population Mitotic Cells (%),[4],51% and 50%
same,Population Normal (%),[4],99% and 100%
same,Population Pyknosed Nuclei (%),[4],7% and 5%
same,Population Tubulin-Different-Phenotype (%),[4],91% and 35%
same,Population Apoptotic (%),[5],40% and 48%
same,Population Fragmented Nuclei (%),[5],5% and 1%
same,Population Healthy Nuclei (%),[5],87% and 92%
same,Population Hoechst High Intensity Objects (%),[5],0%
same,Population Membrane Permeable-Phenotype (%),[5],1%
same,Population Mitochondria Different-Phenotype (%),[5],0%
same,Population Mitotic Cells (%),[5],60% and 51%
same,Population Normal (%),[5],100% and 99%
same,Population Pyknosed Nuclei (%),[5],6% and 5%
same,Population Tubulin-Different-Phenotype (%),[5],87% and 91%
same,Population Apoptotic (%),[6],48% and 28%
same,Population Fragmented Nuclei (%),[6],2% and 7%
same,Population Healthy Nuclei (%),[6],90% and 78%
same,Population Hoechst High Intensity Objects (%),[6],0%
same,Population Membrane Permeable-Phenotype (%),[6],0% and 4%
same,Population Mitochondria Different-Phenotype (%),[6],0% and 4%
same,Population Mitotic Cells (%),[6],51% and 71%
same,Population Normal (%),[6],100%
same,Population Pyknosed Nuclei (%),[6],6% and 13%
